Assay results: ChEMBL document CHEMBL2406979, “Antitumor activity of 2-hydroxycinnamaldehyde for human colon cancer cells through suppression of β-catenin signaling” (J Nat Prod, 2013)
Calls of active or inactive are those of the source. No cut-off for these calls is given here.

System: HEK293
Test: Inhibition of Wnt/beta-catenin (unknown origin) signaling pathway expressed in HEK293 cells assessed as inhibition of TCF4 transcriptional activity at 5 to 40 uM after 24 hrs by TOPflash reporter gene assay
Format: cell-based
Details: Homo sapiens
In short: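 HEK293 cells seeded at 1.5 × 10^4 per well and cotransfected (Lipofectamine 2000) with TOPflash luciferase reporter 0.1 μg, Renilla 0.005 μg for normalization, pcDNA β-catenin 0.02 μg and TCF4 expression vector 0.004 μg to activate Wnt; 24 h later treated with compound or solvent for 24 h; dual luciferase read-out, Renilla-normalized, relative to vehicle; triplicate.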

`COc1ccccc1/C=C/C=O` was tested, and the inhibition was “Active”.
